According to ChEMBL document CHEMBL6092223, “Covalent Inhibitors of KEAP1 with Exquisite Selectivity” (J Med Chem, 2024):
The source made the active and inactive calls. No cut-off for these calls is given here.

Tests used:
[1] = molecular target: T1, RNA-binding protein 12B (Homo sapiens) (UniProt Q8IXT5); assay: Binding affinity to RBM12B at C204 residue in human MDA-MB-231 cells at 1 uM incubated for 3 hrs in presence of IAA by proteome-wide scale isoTOP ABPP method; assay type: cell-based
T1 sequence (whole entry): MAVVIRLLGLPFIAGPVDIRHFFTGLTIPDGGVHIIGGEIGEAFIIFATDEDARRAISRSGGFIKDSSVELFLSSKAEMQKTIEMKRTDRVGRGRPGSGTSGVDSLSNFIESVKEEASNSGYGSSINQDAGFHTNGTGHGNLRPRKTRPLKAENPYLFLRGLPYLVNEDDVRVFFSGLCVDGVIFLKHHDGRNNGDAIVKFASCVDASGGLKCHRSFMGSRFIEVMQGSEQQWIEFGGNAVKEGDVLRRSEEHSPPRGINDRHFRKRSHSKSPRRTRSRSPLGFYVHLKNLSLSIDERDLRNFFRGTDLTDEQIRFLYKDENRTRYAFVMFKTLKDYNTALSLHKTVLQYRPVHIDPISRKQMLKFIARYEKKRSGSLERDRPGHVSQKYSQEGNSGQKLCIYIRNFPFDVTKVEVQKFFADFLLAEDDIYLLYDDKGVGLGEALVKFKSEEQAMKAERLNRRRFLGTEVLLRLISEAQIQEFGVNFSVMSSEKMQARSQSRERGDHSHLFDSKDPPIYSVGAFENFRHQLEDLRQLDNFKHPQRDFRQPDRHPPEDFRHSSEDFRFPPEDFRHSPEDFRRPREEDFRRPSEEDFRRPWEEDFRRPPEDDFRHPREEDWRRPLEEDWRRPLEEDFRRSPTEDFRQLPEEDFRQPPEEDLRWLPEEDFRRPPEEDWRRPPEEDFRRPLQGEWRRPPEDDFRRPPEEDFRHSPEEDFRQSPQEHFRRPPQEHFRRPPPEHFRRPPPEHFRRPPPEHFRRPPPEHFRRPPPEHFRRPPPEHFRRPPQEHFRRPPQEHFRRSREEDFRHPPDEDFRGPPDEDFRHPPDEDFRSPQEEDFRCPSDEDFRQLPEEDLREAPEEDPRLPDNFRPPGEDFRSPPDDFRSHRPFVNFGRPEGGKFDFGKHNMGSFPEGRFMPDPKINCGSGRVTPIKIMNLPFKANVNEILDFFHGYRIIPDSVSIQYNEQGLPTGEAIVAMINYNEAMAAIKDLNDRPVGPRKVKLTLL
Summary of the method: (§1)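 Live MDA-MB-231 cells treated 3 h with compound at 1 μM, or with DMSO vehicle. 100 μM iodoacetamide-alkyne then added as a clickable cysteine-reactive probe. Cysteine competition read by isoTOP ABPP; competed peptides called at ratio R > 4.5.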

[2] = In vivo activation of Nrf2 in male db/db mouse assessed as increase in NQO1 mRNA expression in kidney at 100 mg/kg, po administered via gavage and measured after 24 hrs relative to control; assay type: functional
[3] = In vivo activation of Nrf2 in male db/db mouse assessed as increase in NQO1 mRNA expression in kidney at 100 mg/kg, po administered via gavage and measured after 6 hrs relative to control; assay type: functional
Summary of the method: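 Fed male db/db mice (8–10 weeks) dosed 100 mg/kg by oral gavage in 1% HEC. Kidney Nqo1 mRNA measured at 6 h or 24 h and expressed as % change versus vehicle-treated mice.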

[4] = Apparent permeability across apical to basolateral side in human Caco-2 cells at 10 uM incubated for 120 mins by LC-MS/MS analysis
[5] = molecular target: T2, Keap1/Nrf2 (Homo sapiens, UniProt Q14145); assay: Inhibition of human Keap1/PL-tagged human Nrf2 protein-protein interaction in human PathHunter U2OS Keap1-NRF2 Nuclear Translocation cells assessed as increase in Nrf2 translocation incubated for 3 hrs by luminescence based analysis; assay type: cell-based
[6] = Efflux ratio of apparent permeability across basolateral to apical over apical to basolateral side in human Caco-2 cells at 10 uM incubated for 120 mins by LC-MS/MS analysis; settings: caco-2, 2 h
[7] = in vitro; assay type: ADME, Microsome; settings: rat, pooled liver microsomes, time < 55 min, read-out: CLH
[8] = molecular target: T2, Keap1/Nrf2; assay: Inhibition of Keap1/Nrf2 protein-protein interaction in human HepG2 cells transfected with beta-lactamase under the control of ARE incubated for 16 hrs by ARE-reporter based FRET assay; assay type: cell-based
[9] = in vitro; assay type: ADME, Microsome; settings: mouse, pooled liver microsomes, time < 55 min, read-out: CLH
[10] = in vitro; assay type: ADME, Microsome; settings: human, pooled liver microsomes, time < 55 min, read-out: CLH
[11] = species: Homo sapiens; assay: Binding affinity to human Keap1 BTB domain C151A mutant (48 to 213 residues) extracted from Escherichia coli BL21(DE3)-R3-pRARE2 cells assessed as adduct formation by intact mass spectrometry
[12] = molecular target: Kelch-like ECH-associated protein 1 (Homo sapiens) (UniProt Q14145); assay: Binding affinity to human Keap1 BTB domain (48 to 213 residues) extracted from Escherichia coli BL21(DE3)-R3-pRARE2 cells assessed as adduct formation by intact mass spectrometry
[13] = system: Mus musculus; assay: Induction of NQO1 mRNA expression in Nrf2-/- mouse kidney at 100 mg/kg measured after 24 hrs; assay type: functional, organism-based
[14] = system: Mus musculus; assay: Induction of NQO1 mRNA expression in C57BI6 mouse kidney at 100 mg/kg measured after 24 hrs; assay type: functional, organism-based
[15] = system: Fibroblast; assay: Effect on ARE signal response in Nrf2 knockout mouse embryonic fibroblast cells; assay type: functional, cell-based
[16] = molecular target: Kelch-like ECH-associated protein 1 (Homo sapiens) (UniProt Q14145); assay: Binding affinity to human Keap1 BTB domain (48 to 213 residues) extracted from Escherichia coli BL21(DE3)-R3-pRARE2 cells assessed as adduct formation at 100 uM by LC-MS analysis
[17] = Genotoxicity in human TK6 cells assessed as clastogenicity at 10 uM measured after 4 to 24 hrs by DNA damage response assay; assay type: toxicity, cell-based; settings: tk6, 10 µM, time 4-24 hrs
[18] = Cmax in male db/db mouse at 100 mg/kg, po administered via gavage and measured after 30 mins; assay type: ADME, organism-based; settings: in vivo, 0.5 h
Summary of the method: (§2)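 Male db/db mice (8–10 weeks), fed, single oral gavage of 100 mg/kg; vehicle 1% hydroxyethyl cellulose, except one compound given in Phosal 50PG/ethanol/PEG400.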

[19] = Genotoxicity in […] assessed as clastogenicity at 10 uM measured after 4 to 24 hrs by DNA damage response assay; assay type: toxicity, cell-based; settings: time 4-24 hrs
[20] = molecular target: T3, Kelch-like protein 26 (Homo sapiens) (UniProt Q53HC5); assay: Binding affinity to human KLHL26 BTB domain (34 to 161 residues) extracted from Escherichia coli BL21(DE3)-R3-pRARE2 cells assessed as adduct formation at 100 uM by LC-MS analysis
T3 sequence (whole entry): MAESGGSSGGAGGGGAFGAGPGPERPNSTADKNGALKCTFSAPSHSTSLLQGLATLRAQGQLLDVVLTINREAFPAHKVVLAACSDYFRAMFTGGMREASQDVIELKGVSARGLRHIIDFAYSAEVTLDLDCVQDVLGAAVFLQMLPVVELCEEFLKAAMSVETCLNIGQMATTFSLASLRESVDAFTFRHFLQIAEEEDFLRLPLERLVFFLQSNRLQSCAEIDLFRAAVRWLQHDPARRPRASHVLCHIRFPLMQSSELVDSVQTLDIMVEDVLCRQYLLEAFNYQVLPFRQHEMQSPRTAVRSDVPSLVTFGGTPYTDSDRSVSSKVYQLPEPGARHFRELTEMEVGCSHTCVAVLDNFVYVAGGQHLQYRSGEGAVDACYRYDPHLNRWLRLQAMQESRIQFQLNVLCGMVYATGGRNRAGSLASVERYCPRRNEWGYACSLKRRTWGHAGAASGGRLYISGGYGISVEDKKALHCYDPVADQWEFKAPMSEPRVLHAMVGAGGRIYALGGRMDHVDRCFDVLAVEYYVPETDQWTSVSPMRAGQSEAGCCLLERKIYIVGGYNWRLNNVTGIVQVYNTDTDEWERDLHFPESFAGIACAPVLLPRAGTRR

[21] = AUC in male db/db mouse at 100 mg/kg, po administered via gavage and measured after 24 hrs; assay type: ADME, organism-based; settings: in vivo; summary of the method: as §2
[22] = molecular target: T4, Perilipin-3 (Homo sapiens) (UniProt O60664); assay: Binding affinity to PLIN3 at C60 residue in human MDA-MB-231 cells at 1 uM incubated for 3 hrs in presence of IAA by proteome-wide scale isoTOP ABPP method; assay type: cell-based; summary of the method: as §1
T4 sequence (whole entry): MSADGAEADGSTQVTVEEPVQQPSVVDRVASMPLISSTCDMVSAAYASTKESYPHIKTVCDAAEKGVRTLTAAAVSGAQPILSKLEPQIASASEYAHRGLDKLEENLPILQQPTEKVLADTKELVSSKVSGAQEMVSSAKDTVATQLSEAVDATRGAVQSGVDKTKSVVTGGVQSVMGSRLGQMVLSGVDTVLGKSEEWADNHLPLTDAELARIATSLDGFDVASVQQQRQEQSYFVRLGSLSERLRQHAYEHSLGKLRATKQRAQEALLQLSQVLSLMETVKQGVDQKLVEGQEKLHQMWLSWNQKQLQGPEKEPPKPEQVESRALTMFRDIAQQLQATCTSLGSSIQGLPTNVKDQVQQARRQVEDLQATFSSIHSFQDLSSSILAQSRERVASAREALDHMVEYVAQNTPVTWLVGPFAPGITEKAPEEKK

[23] = molecular target: T4, Perilipin-3 (Homo sapiens); assay: Binding affinity to PLIN3 at C39 residue in human MDA-MB-231 cells at 1 uM incubated for 3 hrs in presence of IAA by proteome-wide scale isoTOP ABPP method; assay type: cell-based; summary of the method: as §1
[24] = system: Mus musculus; assay: Induction of NQO1 mRNA expression in C57BI6 mouse kidney at 10 mg/kg measured after 24 hrs; assay type: functional, organism-based
[25] = system: Mus musculus; assay: Induction of NQO1 mRNA expression in Nrf2-/- mouse kidney at 10 mg/kg measured after 24 hrs; assay type: functional, organism-based

T2 sequence (Q16236 whole entry): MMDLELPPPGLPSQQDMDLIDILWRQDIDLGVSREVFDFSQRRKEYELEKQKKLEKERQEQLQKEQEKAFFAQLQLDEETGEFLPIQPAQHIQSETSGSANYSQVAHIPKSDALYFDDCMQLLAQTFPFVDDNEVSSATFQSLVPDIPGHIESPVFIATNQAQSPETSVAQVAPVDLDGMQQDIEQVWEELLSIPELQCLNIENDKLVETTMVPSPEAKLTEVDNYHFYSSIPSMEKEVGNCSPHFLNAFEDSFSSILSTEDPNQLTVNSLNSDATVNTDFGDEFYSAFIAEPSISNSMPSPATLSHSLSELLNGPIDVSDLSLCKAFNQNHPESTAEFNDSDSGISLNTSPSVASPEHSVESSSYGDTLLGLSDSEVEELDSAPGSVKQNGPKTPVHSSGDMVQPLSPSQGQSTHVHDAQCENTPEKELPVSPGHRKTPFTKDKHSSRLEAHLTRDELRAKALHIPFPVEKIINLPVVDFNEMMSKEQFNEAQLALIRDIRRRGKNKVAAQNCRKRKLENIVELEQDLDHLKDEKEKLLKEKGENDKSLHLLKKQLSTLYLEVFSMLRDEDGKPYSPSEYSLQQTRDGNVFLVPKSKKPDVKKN
T2 sequence (Q14145 whole entry): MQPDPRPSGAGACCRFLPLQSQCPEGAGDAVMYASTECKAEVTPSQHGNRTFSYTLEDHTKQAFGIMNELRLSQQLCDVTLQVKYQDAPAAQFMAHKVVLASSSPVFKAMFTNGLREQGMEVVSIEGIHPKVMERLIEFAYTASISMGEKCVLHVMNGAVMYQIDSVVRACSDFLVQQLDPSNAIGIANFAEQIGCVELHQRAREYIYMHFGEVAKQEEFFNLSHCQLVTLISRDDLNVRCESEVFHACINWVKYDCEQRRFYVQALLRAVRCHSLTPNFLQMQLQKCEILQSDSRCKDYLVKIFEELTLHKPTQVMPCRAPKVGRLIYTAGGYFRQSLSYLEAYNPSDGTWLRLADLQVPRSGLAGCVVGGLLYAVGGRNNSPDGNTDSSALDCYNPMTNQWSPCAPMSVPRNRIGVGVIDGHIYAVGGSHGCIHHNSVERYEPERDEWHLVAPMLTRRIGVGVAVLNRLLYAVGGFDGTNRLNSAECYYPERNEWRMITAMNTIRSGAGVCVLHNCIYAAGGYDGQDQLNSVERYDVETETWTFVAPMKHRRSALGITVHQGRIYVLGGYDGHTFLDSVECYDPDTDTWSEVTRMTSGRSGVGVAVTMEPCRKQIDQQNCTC
Chain of Kelch-like ECH-associated protein 1 (Homo sapiens) (Q14145 whole entry, the tested form may be a part): as the sequence (Q14145 whole entry) above

## C=Cc1nc(S(=O)(=O)c2ccccc2Cl)c(N2CCN(C)C(=O)C2)s1
[1]
  Activity: Active

## CN1CCN(c2sc(S(=O)(=O)C3CC3)nc2S(=O)(=O)c2ccccc2Cl)CC1=O
[2]
  Activity: 164%
[3]
  Activity: 149%

## CCS(=O)(=O)c1nc(S(=O)(=O)c2ccccc2Cl)c(N2CCP(C)(=O)CC2)s1
[4]
  Papp A→B at 2 h, 10 µM: 1.4 ×10⁻⁶ cm/s
[5]
  EC50: 4210 nM
[6]
  Ratio: 4.5
[7]
  CLint scaled at 0.75 h, 0.1 µM: 5.6 mL/min/kg
[8]
  EC50: 946 nM

## Cc1ccc(S(=O)(=O)c2nc(S(=O)(=O)c3ccccc3)sc2N2CCN(C)CC2)cc1
[5]
  EC50: 338 nM
[8]
  EC50: 115 nM

## CCS(=O)(=O)c1nc(S(=O)(=O)c2ccc(-c3cccn(C)c3=O)cc2)c(N2CCN(C)C(=O)C2)s1
[9]
  CLint scaled at 0.75 h, 0.1 µM: 22 mL/min/kg
[4]
  Papp A→B at 2 h, 10 µM: 0.74 ×10⁻⁶ cm/s
[5]
  EC50: 1490 nM
[6]
  Ratio: 46
[10]
  CLint scaled at 0.75 h, 0.1 µM: 8.5 mL/min/kg
[8]
  EC50: 516 nM

## CCS(=O)(=O)c1nc(S(=O)(=O)c2ccccc2Cl)c(N2CCN(C)C(=O)C2)s1
[11]
  Activity: inactive
[12]
  Activity: Active
[2]
  Activity: 379%
[13]
  Activity: inactive
[3]
  Activity: 199%
[14]
  Activity: Active
[15]
  Activity: Not active; Compound Selectively Acts Through Keap1-Nrf2 Axis

## CCS(=O)(=O)c1nc(S(=O)(=O)c2ccccc2C#N)c(N2CCN(C)C(=O)C2)s1
[2]
  Activity: 209%
[3]
  Activity: 299%

## CCP1(=O)CCN(c2sc(S(=O)(=O)CC)nc2S(=O)(=O)c2cccc(Cl)c2Cl)CC1
[16]
  Activity: Active
[17]
  Activity: Non-toxic
[9]
  CLint scaled at 0.75 h, 0.1 µM: 52 mL/min/kg
[4]
  Papp A→B at 2 h, 10 µM: 3 ×10⁻⁶ cm/s
[5]
  EC50: 527 nM
[6]
  Ratio: 8.7
[18]
  Cmax: 6.39 µM
[2]
  Activity: 116%
[3]
  Activity: 125%
[19]
  Activity: Non-toxic
[7]
  CLint scaled at 0.75 h, 0.1 µM: 62 mL/min/kg
[10]
  CLint scaled at 0.75 h, 0.1 µM: 2.6 mL/min/kg
[8]
  EC50: 160 nM
[20]
  Activity: inactive
[21]
  AUC: 8.5 µM·h

## CCS(=O)(=O)c1nc(S(=O)(=O)c2ccccc2Cl)c(N2CC3(CC3)C2)s1
[5]
  EC50: > 32000 nM
[8]
  EC50: ≥ 13000 nM

## CCS(=O)(=O)c1nc(S(=O)(=O)c2ccccc2Cl)c(N2CCN(C)C(=O)[C@H]2C)s1
[16]
  Activity: Active
[22]
  Activity: Active
[1]
  Activity: Active
[3]
  Activity: 344%
[20]
  Activity: inactive
[23]
  Activity: Active

## CCS(=O)(=O)c1nc(S(=O)(=O)c2ccccc2C#N)c(N2CCN(C)C(=O)[C@H]2C)s1
[16]
  Activity: Active
[2]
  Activity: 214%
[3]
  Activity: 88%
[20]
  Activity: inactive

## Cc1ccc(S(=O)(=O)c2nc(S(=O)(=O)c3ccccc3)sc2N2CCOCC2)cc1
[5]
  EC50: 270 nM

## CC1(C)CC[C@]2(C(=O)O)CC[C@]3(C)[C@H](C(=O)C=C4[C@@]5(C)C=C(C#N)C(=O)C(C)(C)[C@@H]5CC[C@]43C)[C@@H]2C1
[24]
  Activity: Active
[25]
  Activity: inactive
